Experimental findings from ChEMBL document CHEMBL5338733, “Heterobifunctional Ligase Recruiters Enable pan-Degradation of Inhibitor of Apoptosis Proteins” (J Med Chem, 2023) are described below.

Assay [1] addresses T1, von Hippel-Lindau disease tumor suppressor/Baculoviral IAP repeat-containing protein 2 (Homo sapiens) (UniProt Q13490+P40337). Description: PROTAC activity at VHL/IAP in human MM1.S cells assessed as induction of cIAP1 degradation incubated for 16 hrs by western blot analysis. The format is cell-based. The gist of the method:
(§1)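 MM.1S cells treated 16 h at 0.1 or 1 μM (or concentration series); lysed, SDS-PAGE, PVDF immunoblot, ECL; densitometry normalized to loading control and DMSO; average of ≥3 independent experiments, DC50 from n = 4 repeats where derived.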
A general note: Immunoblotting shows a protein as a band on a membrane.

For assay [2], the target named is T2, von Hippel-Lindau disease tumor suppressor/Baculoviral IAP repeat-containing protein 3 (Homo sapiens) (UniProt Q13489+P40337). The assay can be described thus: PROTAC activity at VHL/IAP in human MM1.S cells assessed as induction of cIAP2 degradation incubated for 16 hrs by western blot analysis. It counts as cell-based. In short, it runs like this: as §1
T2 sequence (P40337 whole entry, looked up): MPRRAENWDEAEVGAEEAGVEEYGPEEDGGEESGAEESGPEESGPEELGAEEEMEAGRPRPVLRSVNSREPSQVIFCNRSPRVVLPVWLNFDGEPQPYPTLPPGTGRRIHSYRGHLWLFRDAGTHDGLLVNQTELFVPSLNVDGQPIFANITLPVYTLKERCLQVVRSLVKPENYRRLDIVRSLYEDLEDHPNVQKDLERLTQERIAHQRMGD
T2 sequence (Q13489 whole entry, looked up): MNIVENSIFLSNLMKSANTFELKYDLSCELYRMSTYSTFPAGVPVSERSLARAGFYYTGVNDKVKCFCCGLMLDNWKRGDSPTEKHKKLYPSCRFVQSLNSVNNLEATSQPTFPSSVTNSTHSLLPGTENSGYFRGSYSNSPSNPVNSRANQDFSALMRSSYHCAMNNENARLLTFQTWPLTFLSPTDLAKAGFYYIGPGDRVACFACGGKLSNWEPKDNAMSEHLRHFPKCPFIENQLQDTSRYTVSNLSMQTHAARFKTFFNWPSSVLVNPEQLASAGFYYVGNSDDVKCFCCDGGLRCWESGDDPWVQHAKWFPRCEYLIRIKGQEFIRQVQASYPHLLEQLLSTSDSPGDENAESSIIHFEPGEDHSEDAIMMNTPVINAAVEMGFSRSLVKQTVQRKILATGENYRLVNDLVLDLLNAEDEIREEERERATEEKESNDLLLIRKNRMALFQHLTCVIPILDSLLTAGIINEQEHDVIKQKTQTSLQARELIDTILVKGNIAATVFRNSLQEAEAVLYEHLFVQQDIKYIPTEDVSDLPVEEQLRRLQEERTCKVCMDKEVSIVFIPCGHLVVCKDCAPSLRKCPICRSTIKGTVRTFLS
Assay [3] addresses T3, von Hippel-Lindau disease tumor suppressor/E3 ubiquitin-protein ligase XIAP (Homo sapiens) (UniProt P98170+P40337). The assay can be described thus: PROTAC activity at VHL/IAP in human MM1.S cells assessed as induction of XIAP degradation incubated for 16 hrs by western blot analysis. It counts as cell-based. In short, it runs like this:
as §1

For assay [4], the target named is T4, von Hippel-Lindau disease tumor suppressor/IAP (Homo sapiens) (UniProt P98170+Q13489+Q13490+P40337). The assay can be described thus: PROTAC activity at VHL/IAP in human MM1.S cells assessed as induction of VHL30 degradation incubated for 16 hrs by western blot analysis. It counts as cell-based. To be noted: dose 0.0001-1 µM. The gist of the method:
as §1

Assay [5] addresses T1, von Hippel-Lindau disease tumor suppressor/Baculoviral IAP repeat-containing protein 2 (Homo sapiens). The assay can be described thus: PROTAC activity at VHL/IAP in human MM1.S cells assessed as induction of cIAP1 degradation at 0.1 uM measured after 3 hrs by western blot analysis. The format is cell-based. The gist of the method: (§2)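 Time course in MM.1S cells at 0.1 μM; protein levels at sampled time points by immunoblot (SDS-PAGE, PVDF, ECL) with densitometry.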

Assay [6] addresses T2, von Hippel-Lindau disease tumor suppressor/Baculoviral IAP repeat-containing protein 3 (Homo sapiens). Description: PROTAC activity at VHL/IAP in human MM1.S cells assessed as induction of cIAP2 degradation at 0.1 uM measured after 3 hrs by western blot analysis. It counts as cell-based. The gist of the method: as §2
The target of assay [7] is T3, von Hippel-Lindau disease tumor suppressor/E3 ubiquitin-protein ligase XIAP (Homo sapiens). The assay can be described thus: PROTAC activity at VHL/IAP in human MM1.S cells assessed as induction of XIAP degradation at 0.1 uM measured after 3 hrs by western blot analysis. The format is cell-based. In short, it runs like this: as §2
For assay [8], the target named is T4, von Hippel-Lindau disease tumor suppressor/IAP (Homo sapiens). The assay can be described thus: PROTAC activity at VHL/IAP in human MM1.S cells assessed as induction of VHL30 degradation at 0.1 uM measured after 6 hrs by western blot analysis. It counts as cell-based. The gist of the method:
as §2

The target of assay [9] is T1, von Hippel-Lindau disease tumor suppressor/Baculoviral IAP repeat-containing protein 2 (Homo sapiens). The assay can be described thus: PROTAC activity at VHL/IAP in human MM1.S cells assessed as induction of cIAP1 degradation at 1 uM incubated for 16 hrs followed by drug wash-out for 72 hrs by western blot analysis. It counts as cell-based. In short, it runs like this: (§3)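 MM.1S cells given a single exposure to 1 μM, then compound washed out and protein followed up to 72 h by immunoblot with densitometry.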

Assay [10] concerns the target T2, von Hippel-Lindau disease tumor suppressor/Baculoviral IAP repeat-containing protein 3 (Homo sapiens). The assay can be described thus: PROTAC activity at VHL/IAP in human MM1.S cells assessed as induction of cIAP2 degradation at 1 uM incubated for 16 hrs followed by drug wash-out for 72 hrs by western blot analysis. It counts as cell-based. The gist of the method:
as §3

Assay [11] concerns the target T3, von Hippel-Lindau disease tumor suppressor/E3 ubiquitin-protein ligase XIAP (Homo sapiens). The assay can be described thus: PROTAC activity at VHL/IAP in human MM1.S cells assessed as induction of XIAP degradation at 1 uM incubated for 16 hrs followed by drug wash-out for 72 hrs by western blot analysis. It counts as cell-based. The gist of the method: as §3

In assay [12] the target is T4, von Hippel-Lindau disease tumor suppressor/IAP (Homo sapiens). Description: PROTAC activity at VHL/IAP in human MM1.S cells assessed as induction of VHL30 degradation at 1 uM incubated for 16 hrs followed by drug wash-out for 72 hrs by western blot analysis. It counts as cell-based. In short, it runs like this:
as §3

The target is the same in assay [13]. The assay can be described thus: PROTAC activity at VHL/IAP in human MM1.S cells assessed as induction of VHL19 degradation at 1 uM incubated for 16 hrs followed by drug wash-out for 72 hrs by western blot analysis. The format is cell-based. In short, it runs like this: as §3
In assay [14] the target is T3, von Hippel-Lindau disease tumor suppressor/E3 ubiquitin-protein ligase XIAP (Homo sapiens). The assay can be described thus: PROTAC activity at VHL/IAP in human MM1.S cells assessed as induction of XIAP degradation at 1 uM incubated for 16 hrs followed by drug wash-out for 72 hrs and later treated with VHL inhibitor, VH298 by western blot analysis. The format is cell-based.

Assay [15] addresses T4, von Hippel-Lindau disease tumor suppressor/IAP (Homo sapiens). The assay can be described thus: PROTAC activity at VHL/IAP in cIPA1 knock-out human MM1.S cells assessed as induction of VHL30 degradation at 0.1 uM incubated for 16 hrs by western blot analysis. It counts as cell-based. In short, it runs like this: (§4)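 Cas9-expressing MM.1S cells transduced with sgRNA against cIAP1, cIAP2 or XIAP (control sgRNA luciferase; ≥95% transduction by FACS at 48 h); treated 0.1 μM for 16 h; VHL30 measured by immunoblot (SDS-PAGE, PVDF, ECL) with densitometry.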

Assay [16] shares this target. Description: PROTAC activity at VHL/IAP in cIPA2 knock-out human MM1.S cells assessed as induction of VHL30 degradation at 0.1 uM incubated for 16 hrs by western blot analysis. It counts as cell-based. In short, it runs like this:
as §4

The target is the same in assay [17]. Description: PROTAC activity at VHL/IAP in XIAP knock-out human MM1.S cells assessed as induction of VHL30 degradation at 0.1 uM incubated for 16 hrs by western blot analysis. The format is cell-based. The gist of the method:
as §4

For assay [18], the target named is T1, von Hippel-Lindau disease tumor suppressor/Baculoviral IAP repeat-containing protein 2 (Homo sapiens). Description: PROTAC activity at VHL/IAP in human MM1.S cells assessed as induction of cIAP1 degradation pretreated for 1 hr with proteasome inhibitor, MG132 followed by incubation with drug for 3 hrs by western blot analysis. It counts as cell-based.
For assay [19], the target named is T2, von Hippel-Lindau disease tumor suppressor/Baculoviral IAP repeat-containing protein 3 (Homo sapiens). The assay can be described thus: PROTAC activity at VHL/IAP in human MM1.S cells assessed as induction of cIAP2 degradation pretreated for 1 hr with proteasome inhibitor, MG132 followed by incubation with drug for 3 hrs by western blot analysis. It counts as cell-based.

For assay [20], the target named is T3, von Hippel-Lindau disease tumor suppressor/E3 ubiquitin-protein ligase XIAP (Homo sapiens). The assay can be described thus: PROTAC activity at VHL/IAP in human MM1.S cells assessed as induction of XIAP degradation pretreated for 1 hr with proteasome inhibitor, MG132 followed by incubation with drug for 3 hrs by western blot analysis. It counts as cell-based.

Assay [21] deals with T1, von Hippel-Lindau disease tumor suppressor/Baculoviral IAP repeat-containing protein 2 (Homo sapiens). Description: PROTAC activity at VHL/IAP in human MM1.S cells assessed as induction of cIAP1 degradation pretreated for 1 hr with ubiquitin-activating inhibitor, MLN7243 followed by incubation with drug for 3 hrs by western blot analysis. It counts as cell-based.
The target of assay [22] is T2, von Hippel-Lindau disease tumor suppressor/Baculoviral IAP repeat-containing protein 3 (Homo sapiens). Description: PROTAC activity at VHL/IAP in human MM1.S cells assessed as induction of cIAP2 degradation pretreated for 1 hr with ubiquitin-activating inhibitor, MLN7243 followed by incubation with drug for 3 hrs by western blot analysis. The format is cell-based.

The target in assay [23] is T3, von Hippel-Lindau disease tumor suppressor/E3 ubiquitin-protein ligase XIAP (Homo sapiens). Description: PROTAC activity at VHL/IAP in human MM1.S cells assessed as induction of XIAP degradation pretreated for 1 hr with ubiquitin-activating inhibitor, MLN7243 followed by incubation with drug for 3 hrs by western blot analysis. It counts as cell-based.
Assay [24] concerns the target T1, von Hippel-Lindau disease tumor suppressor/Baculoviral IAP repeat-containing protein 2 (Homo sapiens). Description: PROTAC activity at VHL/IAP in human MM1.S cells assessed as induction of cIAP1 degradation at 100 nM incubated for 3 hrs by diaPASEF-based analysis. The format is cell-based. The gist of the method:
(§5)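 MM.1S cells treated with DMSO or 0.1 μM for 3 h (four biological replicates); urea lysis, reduction/alkylation, LysC then trypsin digestion, diaPASEF on timsTOF Pro2; label-free quantification, missing values imputed from Gaussian distribution, log2 fold change vs DMSO with limma statistics.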

Assay [25] addresses T3, von Hippel-Lindau disease tumor suppressor/E3 ubiquitin-protein ligase XIAP (Homo sapiens). Description: PROTAC activity at VHL/IAP in human MM1.S cells assessed as induction of XIAP degradation at 100 nM incubated for 3 hrs by diaPASEF-based analysis. The format is cell-based. The gist of the method:
as §5

The subject of assay [26] is NCI-H929. The assay can be described thus: Cytotoxicity against human NCI-H929 cells assessed as reduction in cell viability measured after 96 hrs in presence of TNF-alpha by CellTiter-Glo luminescent assay. The format is functional, cell-based. To be noted: NCI-H929, 96 h. The gist of the method:
(§6)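 Cells seeded with compound at indicated concentrations ± TNF-α 1 ng/mL, incubated 96 h at 37 °C; viability by CellTiter-Glo luminescence, normalized to DMSO control; mean ± SD of biological triplicates. NCI-H929 cultured in RPMI-1640/10% FBS with 2-mercaptoethanol and sodium pyruvate; other lines in RPMI-1640/10% FBS, 37 °C, 5% CO2.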
Background: ATP-based viability assays read luminescence as a measure of living cells.

Assay [27] deals with SU-DHL-6. Description: Cytotoxicity against human SU-DHL-6 cells assessed as reduction in cell viability measured after 96 hrs in presence of TNF-alpha by CellTiter-Glo luminescent assay. The format is functional, cell-based. To be noted: SU-DHL-6, 96 h. The gist of the method: as §6
Assay [28] concerns the target Baculoviral IAP repeat-containing protein 2 (Homo sapiens) (UniProt Q13490). The assay can be described thus: Induction of cIAP1 degradation in human MM1.S cells at 100 nM incubated for 3 hrs by diaPASEF-based analysis. The format is cell-based. The gist of the method:
(§7)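 MM.1S cells exposed to DMSO or 0.1 μM compound for 3 h, then washed with PBS and snap-frozen. Lysed in 8 M urea/EPPS pH 8.5 buffer. 50 μg protein reduced, alkylated, precipitated, then digested with LysC and trypsin. Analysed by diaPASEF on timsTOF Pro2. Missing values imputed from a Gaussian distribution; log2 fold change versus DMSO with limma statistics.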

Assay [29] deals with E3 ubiquitin-protein ligase XIAP (Homo sapiens) (UniProt P98170). Description: Induction of XIAP degradation in human MM1.S cells at 100 nM incubated for 3 hrs by diaPASEF-based analysis. It counts as cell-based. In short, it runs like this:
as §7

Calls of active or inactive are those of the source. No cut-off for these calls is given here.

T1 sequence (P40337 whole entry, looked up): as the sequence (P40337 whole entry, looked up) above
T1 sequence (Q13490 whole entry, looked up): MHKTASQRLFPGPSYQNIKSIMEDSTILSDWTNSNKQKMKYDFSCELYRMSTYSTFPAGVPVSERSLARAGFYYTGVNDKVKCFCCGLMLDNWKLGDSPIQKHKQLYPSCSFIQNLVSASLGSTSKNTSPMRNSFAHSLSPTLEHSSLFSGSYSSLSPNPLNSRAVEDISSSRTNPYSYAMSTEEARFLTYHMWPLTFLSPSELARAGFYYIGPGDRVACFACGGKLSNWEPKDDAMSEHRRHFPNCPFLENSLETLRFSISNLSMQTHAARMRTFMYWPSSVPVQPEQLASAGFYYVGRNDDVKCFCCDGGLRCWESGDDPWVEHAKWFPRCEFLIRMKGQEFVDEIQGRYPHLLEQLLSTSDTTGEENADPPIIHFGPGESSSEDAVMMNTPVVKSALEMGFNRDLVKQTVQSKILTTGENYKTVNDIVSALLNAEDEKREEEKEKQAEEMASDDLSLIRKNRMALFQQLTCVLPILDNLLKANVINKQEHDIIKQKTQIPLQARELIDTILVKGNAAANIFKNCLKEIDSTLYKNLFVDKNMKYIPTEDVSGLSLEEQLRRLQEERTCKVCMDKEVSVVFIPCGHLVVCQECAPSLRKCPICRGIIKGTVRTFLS
T4 sequence (P40337 whole entry, looked up): as the sequence (P40337 whole entry, looked up) above
T4 sequence (P98170 whole entry, looked up): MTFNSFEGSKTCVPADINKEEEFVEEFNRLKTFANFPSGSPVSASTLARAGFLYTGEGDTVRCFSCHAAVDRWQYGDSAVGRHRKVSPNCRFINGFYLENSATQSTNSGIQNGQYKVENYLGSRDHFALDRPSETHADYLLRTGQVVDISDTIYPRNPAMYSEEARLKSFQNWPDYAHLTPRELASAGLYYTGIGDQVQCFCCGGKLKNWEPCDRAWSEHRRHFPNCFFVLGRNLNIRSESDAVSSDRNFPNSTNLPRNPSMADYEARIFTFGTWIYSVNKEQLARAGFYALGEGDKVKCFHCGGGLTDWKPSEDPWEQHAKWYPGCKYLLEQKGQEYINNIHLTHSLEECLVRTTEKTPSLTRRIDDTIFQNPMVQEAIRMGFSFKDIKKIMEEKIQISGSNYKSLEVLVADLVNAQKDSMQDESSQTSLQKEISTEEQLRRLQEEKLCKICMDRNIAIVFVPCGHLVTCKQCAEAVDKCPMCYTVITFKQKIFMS
T4 sequence (Q13489 whole entry, looked up): as the sequence (Q13489 whole entry, looked up) above
T4 sequence (Q13490 whole entry, looked up): as the sequence (Q13490 whole entry, looked up) above
T3 sequence (P40337 whole entry, looked up): as the sequence (P40337 whole entry, looked up) above
T3 sequence (P98170 whole entry, looked up): as the sequence (P98170 whole entry, looked up) above
E3 ubiquitin-protein ligase XIAP (Homo sapiens), sequence (P98170 whole entry): as the sequence (P98170 whole entry, looked up) above
Baculoviral IAP repeat-containing protein 2 (Homo sapiens), sequence (Q13490 whole entry): as the sequence (Q13490 whole entry, looked up) above

In general, IC50 refers to the midpoint of a concentration-inhibition curve. Turning to `CN[C@@H](C)C(=O)N[C@H](C(=O)N1C[C@@H](Oc2cccc(OCCCCC(=O)N[C@H](C(=O)N3C[C@H](O)C[C@H]3C(=O)N[C@@H](C)c3ccc(-c4scnc4C)cc3)C(C)(C)C)c2)C[C@H]1C(=O)N[C@@H]1CCCc2ccccc21)C1CCCCC1`, the Activity result in assay [1] is “Dose-Dependent Effect”; in assay [2] it was “Dose-Dependent Effect”; in assay [3], “Dose-Dependent Effect”; in assay [4], “Dose-Dependent Effect”; in [5] it was 100%; in assay [6], 100%. Further, in assay [7], the Activity was 100%. Besides, the outcome in [8], in assay [9], in assay [10], in assay [11], in assay [15] and in assay [16] was Active. Also, the outcome in assay [17], in assay [24] and in assay [25] was Active. Further, the outcome in [12], in assay [13], in assay [14], in assay [18], in assay [19] and in assay [20] was inactive. The outcome in [21], in [22] and in [23] was inactive. The concentration for half-maximal inhibition (IC50) in assay [26] came out at 8 nM; in assay [27], 1.6 nM.
As for `CN[C@@H](C)C(=O)N[C@@H](C(=O)N1CCC[C@H]1C(=O)N[C@@H]1c2ccccc2C[C@@H]1OCC#CC#CCO[C@H]1Cc2ccccc2[C@H]1NC(=O)[C@@H]1CCCN1C(=O)[C@H](NC(=O)[C@H](C)NC)C1CCCCC1)C1CCCCC1`, in assay [28], the result was Active. For the same molecule, the outcome in assay [29] was inactive.
